We go through 15 molecules from PubChem BioAssay.

The structures appear in SMILES notation. Activity calls are given as the source filed them.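 How the source made its calls, unless noted: active means viability at or under a set limit in both replicates, limit being median viability minus 3 SD (cut at about 48% in these data, passing the limit was not always enough); inconclusive means at or under the limit in just one replicate; inactive means at or above the limit in both replicates.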

A short description of assay [1]: reducers of endogenous Her2 protein level, primary screen, SKBR3 breast tumor cells, AlphaScreen, ATP viability (AID 461;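 active means Her2 level under about 52% in both replicate screens, with viability over 70% of control, limit read from the data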;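 on Her2 level: lower value means less Her2 protein in the cells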;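 on viability: percent of carrier control wells set as 100% viability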). Conditions: 18-24 h, measured here: SKBR3 viability, ATP luminescence, at 10 µM. In general terms: Bead proximity is the source of the signal in Alpha formats.
The target in assay [2] is Receptor tyrosine-protein kinase erbB-2 (Homo sapiens) (UniProt P04626). The description is as above. Conditions: 18-24 h, at 10 µM, stronger effect = lower value.
Assay [3] can be described thus: SK-BR-3 cell growth inhibitors, pilot screen, 24 h, human (AID 572;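 active means viability at or below 10% of carrier control in both of two separate runs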;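 further: compound exposure lasted between 18 and 24 h rather than exactly 24 h; 100% = carrier-treated control wells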). Conditions: SK-BR-3 viability, CellTiter-Glo luminescence, at 10 µM, stronger effect = lower value. (In general: Cellular ATP, detected with luciferase, serves as a proxy for viable cell number.)
Assay [4] in a line: HUVEC growth inhibition – cell-based, human, primary screen (AID 575;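 active means viability at or below 30% in both replicate assays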;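 further: 100% = median of untreated cell wells with 0.1% DMSO on each plate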). The following applies: HUVEC proliferation, CellTiter-Glo luminescence, 72 h; at 10 µM; stronger effect = lower value. The essentials:
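Timing: 72 h treatment at 37 °C; material: HUVEC primary cells; technique: CellTiter-Glo luminescence measuring cellular ATP; controls: vehicle and MePR control wells; measure: percent of median DMSO-control luminescence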

Assay [5] in a line: growth inhibitors of H69AR lung tumor, primary screen, human, duplicate replicates (AID 580).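 Further: 100% = mean luminescence of untreated wells and 0% = no signal.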 The following applies: H69AR lung tumor cells viability, ATP luminescence, 72 h; at 10 µM; stronger effect = lower value.
Assay [6] is described as follows: reversal of MRP1-mediated doxorubicin resistance, pilot screen, H69AR cells, doxorubicin co-treatment (AID 601;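 active means viability loss from added drug above about 55%, and viability with drug at most 40%, in both replicates, limit read from the data, passing the limit was not always enough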). Conditions: CellTiter-Glo, 72 h, at 10 µM; for differential viability (reversal): stronger effect = higher value.
Assay [7] is described as follows: 384-well plate pilot, post-Golgi transport modulator project, inhibition of yeast transport mutant growth (AID 636; in the data active means inhibition above about 31%). The following applies: absorbance 615 nm, about 18 h, stronger effect = higher value.
Assay [8] is described as follows: growth suppression of yeast trafficking mutant, preliminary HTS, modulators of trafficking downstream of Golgi apparatus project, 1536-format plate, OD 615 nm (AID 637; in the data active means inhibition above about 30%). Conditions: yeast transport mutant growth, absorbance 615 nm, 18 h; stronger effect = higher value.
Setting [9] is: H69AR cells + 2 uM doxorubicin, measured here: viability with 2 uM doxorubicin, stronger effect = lower value.
[10] abbreviates: H69AR cells, compound alone cytotoxicity.

Sequence of Receptor tyrosine-protein kinase erbB-2 (Homo sapiens) (P04626 whole entry, looked up): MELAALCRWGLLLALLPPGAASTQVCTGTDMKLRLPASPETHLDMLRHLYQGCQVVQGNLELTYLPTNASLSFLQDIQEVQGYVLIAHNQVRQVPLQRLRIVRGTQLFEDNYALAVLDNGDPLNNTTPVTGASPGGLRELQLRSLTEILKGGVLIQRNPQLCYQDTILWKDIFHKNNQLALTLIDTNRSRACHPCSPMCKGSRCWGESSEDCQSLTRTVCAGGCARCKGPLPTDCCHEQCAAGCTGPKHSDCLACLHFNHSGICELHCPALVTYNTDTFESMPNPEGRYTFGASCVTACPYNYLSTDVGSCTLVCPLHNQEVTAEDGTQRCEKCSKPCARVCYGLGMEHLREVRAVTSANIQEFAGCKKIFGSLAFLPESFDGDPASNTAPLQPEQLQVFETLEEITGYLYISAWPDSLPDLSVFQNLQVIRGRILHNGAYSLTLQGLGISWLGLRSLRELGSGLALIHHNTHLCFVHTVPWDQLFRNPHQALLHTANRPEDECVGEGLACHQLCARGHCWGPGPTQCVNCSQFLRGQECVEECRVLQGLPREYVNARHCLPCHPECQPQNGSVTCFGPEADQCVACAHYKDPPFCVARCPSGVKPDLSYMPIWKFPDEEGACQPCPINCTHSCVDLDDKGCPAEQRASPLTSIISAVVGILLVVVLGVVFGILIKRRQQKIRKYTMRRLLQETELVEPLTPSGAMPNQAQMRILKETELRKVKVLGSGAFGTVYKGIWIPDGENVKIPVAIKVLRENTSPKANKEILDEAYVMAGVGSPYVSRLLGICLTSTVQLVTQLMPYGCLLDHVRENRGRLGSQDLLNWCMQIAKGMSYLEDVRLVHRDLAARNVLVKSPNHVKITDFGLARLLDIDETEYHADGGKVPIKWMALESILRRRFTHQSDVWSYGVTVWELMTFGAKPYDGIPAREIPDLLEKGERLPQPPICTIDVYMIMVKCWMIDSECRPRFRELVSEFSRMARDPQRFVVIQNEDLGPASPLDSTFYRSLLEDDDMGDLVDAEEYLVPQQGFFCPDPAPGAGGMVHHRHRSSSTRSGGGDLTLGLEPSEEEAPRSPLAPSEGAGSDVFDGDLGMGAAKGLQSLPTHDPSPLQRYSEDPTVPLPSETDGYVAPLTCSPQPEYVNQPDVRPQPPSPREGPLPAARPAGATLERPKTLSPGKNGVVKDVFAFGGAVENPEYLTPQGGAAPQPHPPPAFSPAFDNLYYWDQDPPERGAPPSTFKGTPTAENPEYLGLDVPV

Take `CCOc1ccc(NC(=O)CSc2nnc(Cc3cccn3C)n2-c2ccc(OC)cc2)cc1`: the viability in assay [1] is 82%; in assay [3], 82% (inactive); in assay [4], 79.5% (inactive); in assay [5], 90.6% (inactive); in assay [6] (setting [9]), 95.9%; in assay [6] (setting [10]), 90.6%. Moreover, the Her2 level in assay [2] is 81% (inactive). Besides, in assay [6] (H69AR cells + 2 uM doxorubicin), the differential viability (reversal) was -5.27% (inactive). The inhibition is -1.49% (inactive) in assay [7] and -8.03% (inactive) in assay [8].
Consider `Brc1ccc(-c2cn3cccnc3n2)cc1`, for which the viability in assay [1] is 130%; in assay [3], 130% (inactive); in assay [4], 86.3% (inactive); in assay [5], 104% (inactive); in assay [6] (setting [9]), 97.1%; in assay [6] (setting [10]) it was 104%. The Her2 level in assay [2] was 97.5% (inactive). For the same molecule, the differential viability (reversal) in assay [6] (H69AR cells + 2 uM doxorubicin) is 6.97% (inactive). For the same molecule, the inhibition in assay [7] is -3.87% (inactive); in assay [8] it was 0.97% (inactive).
With `O=c1c2nnn(Cc3ccc(Cl)cc3)c2ncn1Cc1ccc(F)cc1`, the viability in assay [1] was 124%; in assay [3], 124% (inactive); in assay [4], 65.6% (inactive); in assay [5] it was 94.6% (inactive); in assay [6] (setting [9]), 87.1%; in assay [6] (setting [10]), 94.6%. Also, the Her2 level in assay [2] was 89.5% (inactive). Also, in assay [6] (H69AR cells + 2 uM doxorubicin), the differential viability (reversal) was 7.53% (inactive). Moreover, the results for the inhibition in assay [7] and in assay [8] were -9.86% (inactive) and 1.75% (inactive), respectively.
With `O=S(=O)(NCC1CCCO1)c1cc(Cl)ccc1Br` (stereo not given), the viability in assay [1] is 87.5%; in assay [3], 87.5% (inactive); in assay [4], 109% (inactive); in assay [5] it was 96.5% (inactive); in assay [6] (setting [9]) it was 94.1%; in assay [6] (setting [10]) it was 96.5%. In assay [2], the Her2 level is 121% (inactive). For the same molecule, the differential viability (reversal) in assay [6] (H69AR cells + 2 uM doxorubicin) was 2.42% (inactive). Further, the inhibition was 3.25% (inactive) in assay [7] and 4% (inactive) in assay [8].
As for `CCOc1ccc(N(C(C)=O)C2C=CS(=O)(=O)C2)cc1` (stereo not given), the viability was 91.5% in assay [1]; 91.5% (inactive) in assay [3]; 95.7% (inactive) in assay [4]; 94.9% (inactive) in assay [5]; 92.4% in assay [6] (setting [9]); 94.9% in assay [6] (setting [10]). Besides, in assay [2], the Her2 level was 90.5% (inactive). In assay [6] (H69AR cells + 2 uM doxorubicin), the differential viability (reversal) is 2.48% (inactive). Further, the inhibition in assay [7] is -1.87% (inactive); in assay [8] it was 0.33% (inactive).
Turning to `CCOc1ccc(CSC(CC(=O)O)C(=O)O)cc1` (stereo not given), the viability is 90% in assay [1]; 90% (inactive) in assay [3]; 84.1% (inactive) in assay [4]; 84.2% (inactive) in assay [5]; 86.8% in assay [6] (setting [9]); 84.2% in assay [6] (setting [10]). Besides, the Her2 level in assay [2] was 83.5% (inactive). For the same molecule, the differential viability (reversal) in assay [6] (H69AR cells + 2 uM doxorubicin) was -2.67% (inactive). Also, the inhibition was -3.29% (inactive) in assay [7] and 0.55% (inactive) in assay [8].
As to `CCN(C#N)c1nc(NC(C)C)nc(NC(C)C)n1`, the viability in assay [1] was 96.5%; in assay [3] it was 96.5% (inactive); in assay [4] it was 97.6% (inactive); in assay [5], 93.6% (inactive); in assay [6] (setting [9]), 88.8%; in assay [6] (setting [10]) it was 93.6%. Besides, the Her2 level in assay [2] was 93% (inactive). The differential viability (reversal) in assay [6] (H69AR cells + 2 uM doxorubicin) was 4.81% (inactive). In addition, the figures for the inhibition in assay [7] and in assay [8] were -4.46% (inactive) and -7.17% (inactive), respectively.
With `O=C(NCc1cccs1)C1CCCN(c2ncccn2)C1` (stereo not given), the viability was 104% in assay [1]; 104% (inactive) in assay [3]; 105% (inactive) in assay [4]; 94.8% (inactive) in assay [5]; 85.9% in assay [6] (setting [9]); 94.8% in assay [6] (setting [10]). For the same molecule, the Her2 level in assay [2] is 89.5% (inactive). For the same molecule, in assay [6] (H69AR cells + 2 uM doxorubicin), the differential viability (reversal) was 8.86% (inactive). The inhibition in assay [7] was -2.4% (inactive); in assay [8], -1.94% (inactive).
With `Cc1cc(-c2ccc(F)cc2)nc2cc(C(N)=O)nn12`, the viability is 94.5% in assay [1]; 94.5% (inactive) in assay [3]; 84.6% (inactive) in assay [4]; 87.6% (inactive) in assay [5]; 89.6% in assay [6] (setting [9]); 87.6% in assay [6] (setting [10]). In addition, the Her2 level in assay [2] was 104% (inactive). For the same molecule, the differential viability (reversal) in assay [6] (H69AR cells + 2 uM doxorubicin) was -1.99% (inactive). Further, the inhibition in assay [7] was -2.47% (inactive); in assay [8], 17.3% (inactive).
Consider `Cn1c(=O)c2c(nc(Oc3ccc4c(c3)OCO4)n2Cc2ccc(F)cc2)n(C)c1=O`, for which the viability is 79.5% in assay [1]; 79.5% (inactive) in assay [3]; 72.1% (inactive) in assay [4]; 74.7% (inactive) in assay [5]; 83% in assay [6] (setting [9]); 74.7% in assay [6] (setting [10]). Also, the Her2 level in assay [2] is 74.5% (inactive). Moreover, the differential viability (reversal) in assay [6] (H69AR cells + 2 uM doxorubicin) was -8.34% (inactive). The inhibition in assay [7] was -2.84% (inactive); in assay [8] it was 3.49% (inactive).
For `CCCN1C2CCCC1CC(NC(=O)c1ccccc1F)C2` (stereo not given), the viability in assay [1] is 99%; in assay [3] it was 99% (inactive); in assay [4], 94.2% (inactive); in assay [5] it was 106% (inactive); in assay [6] (setting [9]) it was 86%; in assay [6] (setting [10]), 106%. Also, the Her2 level in assay [2] was 96.5% (inactive). The differential viability (reversal) in assay [6] (H69AR cells + 2 uM doxorubicin) is 19.6% (inactive). The inhibition in assay [7] was -4.93% (inactive); in assay [8] it was 5.4% (inactive).
For the molecule `Cc1cc(SCC(N)=O)nc(SCC(=O)c2ccccc2)n1`, the viability in assay [1] is 92.5%; in assay [3], 92.5% (inactive); in assay [4] it was 106% (inactive); in assay [5], 99.8% (inactive); in assay [6] (setting [9]), 89.7%; in assay [6] (setting [10]) it was 99.8%. In assay [2], the Her2 level was 89% (inactive). Besides, the differential viability (reversal) in assay [6] (H69AR cells + 2 uM doxorubicin) is 10.1% (inactive). Moreover, the inhibition in assay [7] is -0.53% (inactive); in assay [8], -5.08% (inactive).
Regarding `COc1ccc(-c2noc(-c3cc(Cl)ccc3Cl)n2)cc1OC`, the viability is 122% in assay [1]; 122% (inactive) in assay [3]; 94.9% (inactive) in assay [4]; 107% (inactive) in assay [5]; 88.1% in assay [6] (setting [9]); 107% in assay [6] (setting [10]). In addition, the Her2 level in assay [2] is 78% (inactive). The differential viability (reversal) in assay [6] (H69AR cells + 2 uM doxorubicin) is 18.4% (inactive). In addition, the inhibition was -2.67% (inactive) in assay [7] and -4.52% (inactive) in assay [8].
Take `Cc1cc(C)n(CCc2nc(-c3cccs3)cs2)n1`: the viability in assay [1] was 93%; in assay [3], 93% (inactive); in assay [4], 106% (inactive); in assay [5] it was 104% (inactive); in assay [6] (setting [9]) it was 79.2%; in assay [6] (setting [10]), 104%. Further, in assay [2], the Her2 level is 88% (inactive). The differential viability (reversal) in assay [6] (H69AR cells + 2 uM doxorubicin) was 25.3% (inactive). Further, the values for the inhibition in assay [7] and in assay [8] were -2.6% (inactive) and -0.48% (inactive), respectively.
Turning to `CN(C)c1ccc(NC(=O)CSCc2nc3c(nnn3Cc3ccc(F)cc3)c(=O)[nH]2)cc1`, the viability in assay [1] is 89.5%; in assay [3], 89.5% (inactive); in assay [4], 110% (inactive); in assay [5], 94% (inactive); in assay [6] (setting [9]) it was 89.7%; in assay [6] (setting [10]), 94%. Moreover, in assay [2], the Her2 level was 83.5% (inactive). Further, the differential viability (reversal) in assay [6] (H69AR cells + 2 uM doxorubicin) was 4.32% (inactive). In addition, the results for the inhibition in assay [7] and in assay [8] were -6.49% (inactive) and 0% (inactive), respectively.

As usually defined, the viability is a read-out of living cells in per cent, often relative to untreated cells. For orientation: inhibition means the drop in the measured response relative to a control, in per cent.
